Values after ≈ are worked out from the molar mass of the structure shown. Active and inactive are the calls of the source. No cut-off for these calls is given here.
What was measured:
[1] = tested on: Listeria monocytogenes; assay: Antibacterial activity against Listeria monocytogenes after 24 hrs by agar streak dilution method; assay type: functional
Method in brief: (§1)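 Agar streak dilution on Mueller Hinton agar. Compound stock in DMSO was added in graded amounts to molten sterile agar at 40–50 °C. This was poured 3–4 mm deep and left to solidify. Bacterial suspension of about 10^5 cfu/ml was applied to the serially diluted plates. Plates were incubated at 37 °C for 24 h to read the MIC. Strains were food-poisoning isolates from animal byproducts.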

[2] = tested on: Candida albicans; assay: Antifungal activity against Candida albicans at 100 ug/ml after 48 hrs by paper disc diffusion technique; assay type: functional; conditions: read-out: IZ
Method in brief: (§2)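 Paper disc diffusion on Sabouraud dextrose agar, autoclaved at 120 °C for 30 min. Medium at 40–50 °C was seeded at 1 ml/100 ml with a 10^5 cfu/ml fungal suspension matched to 0.9 McFarland. It was poured 3–4 mm deep, and compound discs in DMSO were applied. Plates were pre-incubated 1 h at room temperature, then 28 °C for 48 h. The inhibition zone was recorded.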

[3] = tested on: Bacillus cereus; assay: Antibacterial activity against Bacillus cereus at 100 ug/ml after 24 hrs by paper disc diffusion technique; assay type: functional; conditions: read-out: IZ
Method in brief: (§3)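 Paper disc diffusion on Mueller Hinton agar, autoclaved at 120 °C for 30 min. Medium at 40–50 °C was seeded at 1 ml/100 ml with a 10^5 cfu/ml suspension matched to 0.9 McFarland. It was poured 3–4 mm deep, and discs with compound in DMSO were laid on it. Plates were pre-incubated 1 h at room temperature, then 37 °C for 24 h. The inhibition zone was measured.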

[4] = tested on: Salmonella typhimurium; assay: Antibacterial activity against Salmonella Typhimurium after 24 hrs by agar streak dilution method; assay type: functional, Salmonella enterica subsp. enterica serovar Typhimurium; conditions: Salmonella enterica; method in brief: as §1
[5] = tested on: Aspergillus flavus; assay: Antifungal activity against Aspergillus flavus after 48 hrs by agar streak dilution method; assay type: functional
Method in brief: (§4)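 Fungal MIC by agar streak dilution on Sabouraud dextrose agar. Compound stock in DMSO was added in graded amounts to molten sterile medium at 40–50 °C. This was poured 3–4 mm deep and left to solidify. Fungal suspension of about 10^5 cfu/ml was applied to the serially diluted plates. Plates were incubated at 37 °C for 48 h.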

[6] = tested on: Candida albicans; assay: Antifungal activity against Candida albicans after 48 hrs by agar streak dilution method; assay type: functional; method in brief: as §4
[7] = tested on: Pseudomonas aeruginosa; assay: Antibacterial activity against Pseudomonas aeruginosa at 100 ug/ml after 24 hrs by paper disc diffusion technique; assay type: functional; conditions: read-out: IZ; method in brief: as §3
[8] = tested on: Bacillus cereus; assay: Antibacterial activity against Bacillus cereus after 24 hrs by agar streak dilution method; assay type: functional; method in brief: as §1
[9] = tested on: Salmonella typhimurium; assay: Antibacterial activity against Salmonella Typhimurium at 100 ug/ml after 24 hrs by paper disc diffusion technique; assay type: functional, Salmonella enterica subsp. enterica serovar Typhimurium; conditions: Salmonella enterica, read-out: IZ; method in brief: as §3
[10] = tested on: Listeria monocytogenes; assay: Antibacterial activity against Listeria monocytogenes at 100 ug/ml after 24 hrs by paper disc diffusion technique; assay type: functional; conditions: read-out: IZ; method in brief: as §3
[11] = tested on: Pseudomonas aeruginosa; assay: Antibacterial activity against Pseudomonas aeruginosa after 24 hrs by agar streak dilution method; assay type: functional; method in brief: as §1
[12] = tested on: Escherichia coli; assay: Antibacterial activity against Escherichia coli O157 after 24 hrs by agar streak dilution method; assay type: functional; conditions: O157, 24 h
[13] = tested on: Staphylococcus aureus; assay: Antibacterial activity against Staphylococcus aureus at 100 ug/ml after 24 hrs by paper disc diffusion technique; assay type: functional; conditions: read-out: IZ; method in brief: as §3
[14] = tested on: Escherichia coli; assay: Antibacterial activity against Escherichia coli O157 at 100 ug/ml after 24 hrs by paper disc diffusion technique; assay type: functional; conditions: O157, 24 h, read-out: IZ
[15] = tested on: Staphylococcus aureus; assay: Antibacterial activity against Staphylococcus aureus after 24 hrs by agar streak dilution method; assay type: functional; method in brief: as §1
[16] = tested on: Aspergillus flavus; assay: Antifungal activity against Aspergillus flavus at 100 ug/ml after 48 hrs by paper disc diffusion technique; assay type: functional; conditions: for zone of inhibition at 100 µg/mL: read-out: IZ; method in brief: as §2

With `O=C(NN1C(=O)C=CC1=O)c1ccc(-n2c(-c3ccccc3)nc3c(Br)cc(Br)cc3c2=O)cc1` as the molecule, how does the MIC [1] read?
The MIC was over 50 µg/mL.

And the zone of inhibition at 100 µg/mL [2]?
The zone of inhibition at 100 µg/mL was 10 mm.

What about the zone of inhibition at 100 µg/mL [3] of the same molecule?
The zone of inhibition at 100 µg/mL was 9 mm.

And the MIC [4]?
The MIC was 2.9 µg/mL (≈ 4.88 µM).

And the MIC [5]?
The MIC was 4.5 µg/mL (≈ 7.57 µM).

And the MIC [6]?
The MIC was 25 µg/mL (≈ 42.1 µM).

What about the zone of inhibition at 100 µg/mL [7] of the same molecule?
The zone of inhibition at 100 µg/mL was 11 mm.

And the MIC [8]?
The MIC was 50 µg/mL (≈ 84.1 µM).

And the zone of inhibition at 100 µg/mL [9]?
The zone of inhibition at 100 µg/mL was 17 mm.

And the zone of inhibition at 100 µg/mL [10]?
Its zone of inhibition at 100 µg/mL is 11 mm.

What about the MIC [11] of the same molecule?
The MIC was over 50 µg/mL.

What about the MIC [12] of the same molecule?
Its MIC is over 50 µg/mL.

And the zone of inhibition at 100 µg/mL [13]?
Its zone of inhibition at 100 µg/mL is 9 mm.

What about the zone of inhibition at 100 µg/mL [14] of the same molecule?
The zone of inhibition at 100 µg/mL was 9 mm.

And the MIC [15]?
Its MIC is over 50 µg/mL.

What about the zone of inhibition at 100 µg/mL [16] of the same molecule?
Its zone of inhibition at 100 µg/mL is 17 mm.

Which results are given for `COc1ccc(C2SCC(=O)N2NC(=O)c2ccc(-n3c(-c4ccccc4)nc4c(Br)cc(Br)cc4c3=O)cc2)cc1` (configuration not stated)?
MIC [1]: > 50 µg/mL; zone of inhibition at 100 µg/mL [2]: 10 mm; zone of inhibition at 100 µg/mL [3]: 18 mm; MIC [4]: 40 µg/mL (≈ 56.6 µM); MIC [5]: 1.56 µg/mL (≈ 2.21 µM); MIC [6]: 25 µg/mL (≈ 35.4 µM); zone of inhibition at 100 µg/mL [7]: 11 mm; MIC [8]: 1.9 µg/mL (≈ 2.69 µM); zone of inhibition at 100 µg/mL [9]: 12 mm; zone of inhibition at 100 µg/mL [10]: 11 mm; MIC [11]: 50 µg/mL (≈ 70.8 µM); MIC [12]: 45 µg/mL (≈ 63.7 µM); zone of inhibition at 100 µg/mL [13]: 10 mm; zone of inhibition at 100 µg/mL [14]: 11 mm; MIC [15]: 45 µg/mL (≈ 63.7 µM); zone of inhibition at 100 µg/mL [16]: 20 mm

How did the MIC [1] turn out when `Cc1cc(C)n(C(=O)c2ccc(-n3c(-c4ccccc4)nc4c(Br)cc(Br)cc4c3=O)cc2)n1` was run?
The MIC was 12.5 µg/mL (≈ 21.6 µM).

What about the zone of inhibition at 100 µg/mL [2] of the same molecule?
Its zone of inhibition at 100 µg/mL is 9 mm.

What about the zone of inhibition at 100 µg/mL [3] of the same molecule?
The zone of inhibition at 100 µg/mL was 13 mm.

And the MIC [4]?
The MIC was 20 µg/mL (≈ 34.6 µM).

And the MIC [6]?
The MIC was 50 µg/mL (≈ 86.5 µM).

What about the zone of inhibition at 100 µg/mL [7] of the same molecule?
The zone of inhibition at 100 µg/mL was 12 mm.

What about the MIC [8] of the same molecule?
Its MIC is 25 µg/mL (≈ 43.2 µM).

And the zone of inhibition at 100 µg/mL [9]?
Its zone of inhibition at 100 µg/mL is 14 mm.

What about the zone of inhibition at 100 µg/mL [10] of the same molecule?
Its zone of inhibition at 100 µg/mL is 15 mm.

What about the MIC [11] of the same molecule?
The MIC was 30 µg/mL (≈ 51.9 µM).

What about the zone of inhibition at 100 µg/mL [13] of the same molecule?
Its zone of inhibition at 100 µg/mL is 10 mm.

And the MIC [15]?
The MIC was 50 µg/mL (≈ 86.5 µM).

And the “inhibition zone (IZ)” value [16]?
Its value is “inactive”.

With `O=C(N/N=C/c1ccc2ccccc2c1)c1ccc(-n2c(-c3ccccc3)nc3c(Br)cc(Br)cc3c2=O)cc1` as the molecule, how does the MIC [1] read?
Its MIC is 3.12 µg/mL (≈ 4.79 µM).

And the zone of inhibition at 100 µg/mL [2]?
The zone of inhibition at 100 µg/mL was 13 mm.

And the zone of inhibition at 100 µg/mL [3]?
The zone of inhibition at 100 µg/mL was 12 mm.

What about the MIC [4] of the same molecule?
The MIC was 50 µg/mL (≈ 76.6 µM).

And the MIC [5]?
Its MIC is 0.39 µg/mL (≈ 0.598 µM).

And the MIC [6]?
Its MIC is 25 µg/mL (≈ 38.3 µM).

And the zone of inhibition at 100 µg/mL [7]?
The zone of inhibition at 100 µg/mL was 13 mm.

And the MIC [8]?
The MIC was 50 µg/mL (≈ 76.6 µM).

And the zone of inhibition at 100 µg/mL [9]?
Its zone of inhibition at 100 µg/mL is 12 mm.

And the zone of inhibition at 100 µg/mL [10]?
The zone of inhibition at 100 µg/mL was 16 mm.

And the MIC [11]?
The MIC was 25 µg/mL (≈ 38.3 µM).

What about the MIC [12] of the same molecule?
The MIC was 25 µg/mL (≈ 38.3 µM).

And the zone of inhibition at 100 µg/mL [13]?
Its zone of inhibition at 100 µg/mL is 14 mm.

What about the zone of inhibition at 100 µg/mL [14] of the same molecule?
The zone of inhibition at 100 µg/mL was 13 mm.

What about the MIC [15] of the same molecule?
The MIC was 25 µg/mL (≈ 38.3 µM).

What about the zone of inhibition at 100 µg/mL [16] of the same molecule?
The zone of inhibition at 100 µg/mL was 26 mm.

Which results are given for `O=C(N/N=C/c1ccc(Cl)c(Cl)c1)c1ccc(-n2c(-c3ccccc3)nc3c(Br)cc(Br)cc3c2=O)cc1`?
MIC [1]: 25 µg/mL (≈ 37.2 µM); zone of inhibition at 100 µg/mL [2]: 11 mm; zone of inhibition at 100 µg/mL [3]: 17 mm; MIC [4]: 50 µg/mL (≈ 74.5 µM); MIC [5]: 19 µg/mL (≈ 28.3 µM); MIC [6]: 25 µg/mL (≈ 37.2 µM); zone of inhibition at 100 µg/mL [7]: 14 mm; MIC [8]: 1.56 µg/mL (≈ 2.32 µM); zone of inhibition at 100 µg/mL [9]: 11 mm; zone of inhibition at 100 µg/mL [10]: 13 mm; MIC [11]: 25 µg/mL (≈ 37.2 µM); MIC [12]: 25 µg/mL (≈ 37.2 µM); zone of inhibition at 100 µg/mL [13]: 14 mm; zone of inhibition at 100 µg/mL [14]: 14 mm; MIC [15]: 25 µg/mL (≈ 37.2 µM); zone of inhibition at 100 µg/mL [16]: 12 mm

Reference: ChEMBL document CHEMBL1208666, “Novel 6,8-dibromo-4(3H)quinazolinone derivatives of anti-bacterial and anti-fungal activities” (2010)
